Assay results reported in ChEMBL document CHEMBL3593187, “Modified quaternary ammonium salts as potential antimalarial agents” (Bioorg Med Chem, 2015).

Experiments:
Plasmodium falciparum [1] = test: Antiplasmodial activity against chloroquine-sensitive Plasmodium falciparum D10 assessed as inhibition of parasite growth after 72 hrs by parasite lactate dehydrogenase assay; type: functional, organism-based; conditions: D10, 72 h
In short: (§1)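 Asynchronous P. falciparum cultures (parasitaemia 1–1.5%, 1% final haematocrit, human type A-positive erythrocytes) in RPMI 1640 with 1% AlbuMaxII, 0.01% hypoxanthine, 20 mM Hepes and 2 mM glutamine. Cultures were exposed to serial dilutions (10 mg/mL stocks in water or DMSO) for 72 h at 37 °C under 1% O2/5% CO2/94% N2. Growth was read as pLDH activity (OD650), and IC50 is the mean ± SD of ≥3 independent experiments in duplicate.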

Plasmodium falciparum [2] = test: Antiplasmodial activity against chloroquine-resistant Plasmodium falciparum W2 assessed as inhibition of parasite growth after 72 hrs by parasite lactate dehydrogenase assay; type: functional, organism-based; conditions: W2, 72 h; in short: as §1
Plasmodium falciparum [3] = test: Resistance index, ratio of IC50 for chloroquine-resistant Plasmodium falciparum W2 to IC50 for chloroquine-sensitive Plasmodium falciparum D10; type: functional
In short: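 Resistance index is the IC50 against W2 divided by the IC50 against D10. Each IC50 came from a 72 h pLDH growth assay (OD650) on asynchronous cultures at 1% haematocrit and 37 °C, with ≥3 independent experiments in duplicate.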

[4] = Cytotoxicity against HMEC1 assessed as inhibition of cell proliferation after 72 hrs by MTT assay; conditions: Homo sapiens, HMEC-1, 72 h
In short: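 HMEC-1 cells grown in MCDB 131 with 10% fetal calf serum, 10 ng/mL EGF, hydrocortisone, 2 mM glutamine and 20 mM Hepes. Serial compound dilutions, 72 h at 37 °C in 5% CO2, then MTT for 3 h. Formazan dissolved in SDS/DMF lysing buffer (pH 4.7), read at 550 nm (ref 650 nm). IC50 from triplicates, at least three runs.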

[5] = Selectivity index, ratio of IC50 for HMEC1 to IC50 for chloroquine-sensitive Plasmodium falciparum D10
In short: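 Ratio of HMEC-1 IC50 (72 h MTT) to D10 IC50. […] Serial dilutions (final DMSO ≤1%), 72 h at 37 °C under 1% O2/5% CO2/94% N2. Growth read as pLDH activity (OD650). Mean of ≥3 experiments in duplicate.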

[6] = Selectivity index, ratio of IC50 for HMEC1 to IC50 for chloroquine-resistant Plasmodium falciparum W2
In short: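 Selectivity index is the IC50 on HMEC-1 divided by the IC50 on W2. HMEC-1 cells were grown in MCDB 131 with 10% FCS, EGF, hydrocortisone and Hepes, then given serial dilutions for 72 h at 37 °C in 5% CO2. MTT was added for 3 h, formazan was dissolved in SDS/DMF lysis buffer at pH 4.7, and absorbance was read at 550/650 nm. Each test was run in triplicate at least three times.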

Structure (SMILES) | IC50 (Plasmodium falciparum [1]) [nM] | IC50 (Plasmodium falciparum [2]) [nM] | Ratio IC50 (Plasmodium falciparum [3]) | IC50 [4] [nM] | Ratio IC50 [5] | Ratio IC50 [6]
C/C=C/C=C/C=C/C[N+](C)(C)CCCCCCCCCCCCCC.[I-] | 210 | 530 | 2.5 | 7890 | 36 | 14
C/C=C/C=C/C=C/C[N+](C)(C)CCCCCCCCCCCCCCCC.[I-] | 620 | 950 | 1.5 | 7070 | 11 | 7
CCCCCCCCCCCC[N+](C)(C)CCCCCCCC.[Br-] | 190 | 480 | 2.5 | 8690 | 44 | 18
C/C=C/C=C/C=C/C[N+](C)(CCCCCCCCCCCC)Cc1ccccc1.[I-] (centres undefined) | 250 | 330 | 1.2 | 5900 | 23 | 18
C/C=C/C=C/C=C/C[N+](C)(CCCCCCCCCCCCCCCC)Cc1ccccc1 (centres undefined) | > 8640 | > 8640 |  | 5990 |  | 
C/C=C/C=C/C=C/C[N+](C)(CCCCCCCCCCCCCC)Cc1ccccc1.[I-] (centres undefined) | 220 | 310 | 1.4 | 23000 | 102 | 75
C/C=C/C=C/C=C/C[N+](C)(C)CCCCCCCCCCCCCCCCCC.[I-] | 1150 | 1530 | 1.3 | 16700 | 14 | 10
CCN(CC)CCCC(C)Nc1ccnc2cc(Cl)ccc12 (centres undefined) [CHLOROQUINE] |  |  |  | > 20000 |  | 
C/C=C/C=C/C=C/C[N+](C)(CCCCCCCCCCCCCCCCCC)Cc1ccccc1.[I-] (centres undefined) | 450 | 610 | 1.3 | 7020 | 15 | 11
C/C=C/C=C/C=C/C[N+](C)(C)CCCCCCCCCCCC.[I-] | 4280 | 4710 | 1.1 | > 20000 |  | 
C/C=C/C=C/C=C/C[N+](C)(C)CCCCCCCCCCCCC.[I-] | 360 | 630 | 1.7 | 5630 | 15 | 8
C/C=C/C=C/C=C/C(=O)O | > 28400 | > 28400 |  |  |  | 
C/C=C/C=C/C=C/C[N+](C)(CCCCCCCCCCCCC)Cc1ccccc1.[I-] (centres undefined) | 870 | 520 | 0.6 | 21200 | 24 | 41
